Where a SMILES comes first, the peptide text is derived from it. [ ]: non-standard residue; d: D form. Nle = CCCC[C@H](N)C(=O)O; Dab = NCC[C@H](N)C(=O)O
Experiments:
[1] = tested on: trypsin, chymotrypsin, and proteinase K; experiment: Proteolytic stability assay; type: in vitro ADME; conditions: reaction mixture post-incubation with enzyme cocktail, ESI-MS positive mode
Procedure, shortened: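 Test compound (10 mM) was incubated with a 1:1:1 trypsin/chymotrypsin/proteinase K mixture (0.3 mg/mL) at 37 °C for 0–6 h. Enzymes were inactivated with an equal volume of acetonitrile containing 1% TFA for 15 min at 4 °C. The post-incubation reaction mixture was analysed by ESI-MS for intact peptide.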

[2] = tested on: human embryonic lungs (L132) cell lines; experiment: Cell viability; type: cell-based; conditions: L132 cells, 100 μM peptide, 4 h, absorbance 570 nm, triplicate

CCCC[C@H](NC(=O)[C@H](CCN)NC(=O)[C@H](CCN)NC(=O)[C@H](CCCC)NC(=O)[C@H](Cc1c[nH]c2ccccc12)NC(=O)[C@H](CCN)NC(=O)[C@@H](N)CCCC)C(N)=O [P36, Nle-Dab-Trp-Nle-Dab-Dab-Nle-CONH2] (H-[Nle][Dab]W[Nle][Dab][Dab][Nle]-NH2)
chemical integrity after protease incubation (ESI-MS) [1]: contained only intact P36
cell viability (MTT) [2]: ~90%

Reference: publication PMC9097201 (ACS Omega, 2022)
